In PMC4828309 (European journal of immunology, 2016):
“Also recorded” adds a separate entry of the source. No end group written: not given here.

Columns and labels:
DQ alleles in T2 cells = assay type: cell-based, human; conditions: T2 lymphoblastoid cells, absence or presence of HLA-DM, flow cytometry
Summary of the method: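 Human B-cell hybrid T2 line (endogenous Ii, MHC class II region deleted) expressing each DQ allele with or without HLA-DM. Cells surface-stained with PerCP-Cy5.5 anti-CLIP (Cer.CLIP1) and biotinylated anti-DQ (SPVL3) detected by streptavidin-APC or -PE-Cy7, alongside isotype-matched controls. Analysed by flow cytometry.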

DQ8 βT89G = test: Cell surface CLIP by flow cytometry, 293T cells expressing DQ8 βT89G mutant; assay type: cell-based, human; conditions: 293T + Ii, with vs without DM; βT89G disrupts one H-bond; CLIP/DQ ratio
DQ8 βE86A = test: Cell surface CLIP by flow cytometry, 293T cells expressing DQ8 βE86A mutant; assay type: cell-based, human; conditions: 293T + Ii, with vs without DM; βE86A disrupts two H-bonds; CLIP/DQ ratio
sDQ6 = test: FP assay of CLIP dissociation from sDQ6; assay type: binding, human; conditions: 50 nM sDQ6-^488CLIP, sDM 0 to 2000 nM, 37°C, pH 5.0
Summary of the method: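 sDQ6 secreted by lentivirus-transduced 293T cells, purified by His-resin then anti-DQ affinity, and thrombin-cleaved overnight. It was loaded with Alexa 488-labelled CLIP (1:5) plus 100 nM sDM for 3 h at 37°C in pH 5.0 citrate-phosphate/NaCl/Tween buffer, then spin-desalted. 50 nM complex, 0–2000 nM sDM and 100 μM unlabelled CLIP1 were read by FP at 37°C. FP was normalised to free-peptide background; rate enhancement was expressed relative to no-DM rate.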

[1] = test system: DQ2 with Gly at position 53; conditions: ref [22]; cited from earlier work
DQ8 [2] = test: Cell surface CLIP by flow cytometry, 293T cells expressing DQ8; assay type: cell-based, human
Summary of the method: (§1)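 Human 293T cells (no endogenous Ii, DM or DQ) were lentivirally transduced with full-length DQ α/β (T2A-linked, GFP vector), Ii, and DM (mCherry vector). They were sorted for GFP, DQ and mCherry. Surface staining used PerCP-Cy5.5 Cer.CLIP1 and biotinylated SPVL3 anti-DQ with streptavidin-APC or -PE-Cy7. Gating was on matched GFP/mCherry levels. Read-outs were MFI and the CLIP/DQ MFI ratio with vs without DM, from 3 independent experiments, mean + SD.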

DQ molecules = test: Peptide elution and HPLC-MS/MS, several DQ molecules reported together; parameters: species or system human
Summary of the method: (§2)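 About 1×10^9 sorted, stably transduced 293T cells expressing DQ+Ii or DQ+Ii+DM were lysed. DQ was captured with anti-DQ mAb SPVL3 on protein A beads. Bound peptides were eluted, separated by HPLC and sequenced by HPLC-MS/MS. Nested Ii-derived peptides were assigned to the CLIP1 core or the CLIP2 register. Results come from 2 independent experiments.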

DQ2-8 [3] = test: Cell surface CLIP by flow cytometry, 293T cells expressing DQ2-8 trans-dimer; assay type: cell-based, human
Summary of the method: as §1

DQ2 [4] = test: Cell surface CLIP by flow cytometry, 293T cells expressing DQ2; assay type: cell-based, human
Summary of the method: as §1

DQ6 [5] = test: Cell surface CLIP by flow cytometry, 293T cells expressing DQ6; assay type: cell-based, human; conditions: CerCLIP.1 mAb
Summary of the method: as §1

DQ1 [6] = test: Cell surface CLIP by flow cytometry, 293T cells expressing DQ1; assay type: cell-based, human; conditions: 293T DQ1, even in the absence of DM, CerCLIP.1 mAb
Summary of the method: as §1

DQ6 [7] = test: Peptide elution and HPLC-MS/MS, DQ6; parameters: species or system human; conditions: 293T DQ6+Ii+DM, 2 independent experiments
Summary of the method: as §2

DQ8-2 [8] = test: Cell surface CLIP by flow cytometry, 293T cells expressing DQ8-2 trans-dimer; assay type: cell-based, human
Summary of the method: as §1

DQ1 [9] = test: Peptide elution and HPLC-MS/MS, DQ1; parameters: species or system human
Summary of the method: as §2

DQ2-8 [10] = test: Peptide elution and HPLC-MS/MS, DQ2-8; parameters: species or system human; conditions: 293T DQ2-8+Ii+DM, 2 independent experiments
Summary of the method: as §2

DQ8-2 [11] = test: Peptide elution and HPLC-MS/MS, DQ8-2; parameters: species or system human; conditions: 293T DQ8-2+Ii+DM, 2 independent experiments
Summary of the method: as §2

DQ2 [12] = test: Peptide elution and HPLC-MS/MS, DQ2; parameters: species or system human; conditions: 293T DQ2+Ii+DM, 2 independent experiments
Summary of the method: as §2

DQ8 [13] = test: Peptide elution and HPLC-MS/MS, DQ8; parameters: species or system human; conditions: 293T DQ8+Ii+DM, 2 independent experiments
Summary of the method: as §2

[14] = target: soluble recombinant HLA-DQ8 (human); test: fluorescence polarisation
[15] = target: soluble recombinant HLA-DQ6 (human); test: fluorescence polarisation

DM: non-classical MHC protein HLA-DM catalyzing CLIP release and peptide exchange
DM editing of CLIP in T2 cells (DQ alleles in T2 cells): DQ2 and DQ2-8 were less sensitive to DM than DQ8 | Change in DM sensitivity of DQ8 mutant (DQ8 βT89G): little change in DM sensitivity | Change in DM sensitivity of DQ8 mutant (DQ8 βE86A): partially restore sensitivity to DM | Dissociation rate versus DM concentration (sDQ6): Peptide dissociation rates increased with increasing DM concentration; also recorded: rates appeared to saturate with increasing DM concentration | DM sensitivity after Gly insertion at α53 of DQ2 [1]: restored DM sensitivity; also recorded: marked increase in DM-mediated rate enhancement in the dissociation of a DQ2 binding peptide | Hierarchy of DM sensitivity among DQ molecules (DQ8 [2]; 293T DQ+Ii+DM, DQ8 compared with DQ2-8, DQ2, DQ8-2): DQ8 being the least sensitive, followed by DQ2-8, DQ2, and DQ8-2

PSSGLGVTKQDLGPVPM [CLIPc, reference compound]
CLIPc detection in eluates (DQ molecules; DQ samples from 293T cells): detected by HPLC-MS/MS from all of the samples (DQ2, DQ2-8 and DQ8-2), except DQ8

CLIP: Class II associated invariant chain peptide; Ii-derived, endogenous on DQ-expressing cells (Ac-VSK(Alexa Fluor 488)MRMATPLLMQ)
DM editing of CLIP in T2 cells (DQ alleles in T2 cells): consistent with those obtained with 293T cells | Cell surface CLIP upon DM co-expression (DQ2-8 [3]; 293T DQ2-8+Ii+DM, CerCLIP.1 mAb, flow cytometry, 3 independent experiments): retain high levels of cell surface CLIP | Cell surface CLIP level, no DM (DQ2-8 [3]; 293T DQ2-8+Ii, absence of DM, CerCLIP.1 mAb, flow cytometry, MFI): high | Reduction in cell surface CLIP by DM (DQ2-8 [3]; 293T cells co-expressing DM with DQ2-8): little or no reduction in CLIP levels | DM editing of CLIP upon DM co-expression (DQ2 [4]; 293T DQ2+Ii+DM, CerCLIP.1 mAb, flow cytometry, 3 independent experiments): relatively resistant to DM editing | Cell surface CLIP level, no DM (DQ2 [4]; 293T DQ2+Ii, absence of DM, CerCLIP.1 mAb, flow cytometry, MFI): high | DM editing resistance relative to DQ8 and DQ2-8 (DQ2 [4]; 293T, DQ2): less striking | Cell surface CLIP upon DM co-expression (DQ6 [5]; 293T DQ6+Ii+DM, 3 independent experiments): complete loss of cell surface CLIP | Cell surface CLIP level, no DM (DQ6 [5]; 293T DQ6+Ii, absence of DM, MFI): high | Cell surface CLIP level, no DM (DQ1 [6]): no detectable CLIP peptide | CLIP in peptide eluate, with DM (DQ6 [7]): not detected | Cell surface CLIP upon DM co-expression (DQ8 [2]; 293T DQ8+Ii+DM, CerCLIP.1 mAb, flow cytometry, 3 independent experiments): retain high levels of cell surface CLIP | Cell surface CLIP level, no DM (DQ8 [2]; 293T DQ8+Ii, absence of DM, CerCLIP.1 mAb, flow cytometry, MFI): high | Reduction in cell surface CLIP by DM (DQ8 [2]; 293T cells co-expressing DM with DQ8): little or no reduction in CLIP levels | CLIP peptides eluted, no DM (DQ molecules; 293T DQ+Ii without DM, all DQ alleles, 2 independent experiments): prominently presented by all DQ alleles | Cell surface CLIP upon DM co-expression (DQ8-2 [8]; 293T DQ8-2+Ii+DM, CerCLIP.1 mAb, flow cytometry, 3 independent experiments): retain high levels of cell surface CLIP | Cell surface CLIP level, no DM (DQ8-2 [8]; 293T DQ8-2+Ii, absence of DM, CerCLIP.1 mAb, flow cytometry, MFI): high | DM editing resistance relative to DQ8 and DQ2-8 (DQ8-2 [8]; 293T, DQ8-2 trans-dimer): less striking

LPKPPKPVSKMRMATPLLMQA [CLIP1]
CLIP peptides in eluate, no DM (DQ1 [9]; 293T DQ1+Ii without DM): detected | CLIP peptides in eluate, with DM (DQ1 [9]; 293T DQ1+Ii+DM): not in samples co-expressing DM | CLIP1 in peptide eluate, with DM (DQ2-8 [10]): detected | CLIP1 in peptide eluate, with DM (DQ8-2 [11]): detected | CLIP1 in peptide eluate, with DM (DQ2 [12]): detected | CLIP1 in peptide eluate, with DM (DQ8 [13]): detected

Ac-VSK(Alexa Fluor 488)MRMATPLLMQ [Alexa Fluor 488-labeled N-acetylated CLIP peptide]
intrinsic half-life of the complex [14]: 58 h | intrinsic half-life of the complex [15]: 7 h
